Measured values taken from ChEMBL document CHEMBL1154870, “Synthesis of tropolone derivatives and evaluation of their in vitro neuroprotective activity” (Eur J Med Chem, 2010).

Experiments:
[1] = tested on: HT-22; test: Ratio of beta-thujaplicin EC50 to drug EC50 for mouse HT22 cells
[2] = tested on: HT-22; test: Neuroprotective activity against glutamate-mediated oxidative stress-induced cell death in mouse HT22 cells assessed as survival after 24 hrs by MTT assay; type: functional, cell-based
Method in brief: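 HT22 cells seeded at 4000/well in DMEM-Hepes-GlutaMAX with 10% FBS. After 24 h, 5 mM glutamate was added with or without test compound in fresh medium for 24 h. Viability was read by MTT formazan (OD 550 minus 670 nm), with DMSO vehicle controls. EC50 was the concentration keeping glutamate-exposed viability at 50% of unexposed cells. Mean ± SEM, ≥3 independent experiments.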

[3] = tested on: HT-22; test: Neuroprotective activity against glutamate-mediated oxidative stress-induced cell death in mouse HT22 cells assessed as survival at 10 uM after 24 hrs by MTT assay; type: functional
Method in brief: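 HT22 mouse hippocampal cells seeded at 4000/well in DMEM-Hepes-GlutaMAX with 10% FBS; after 24 h, challenged with 5 mM glutamate plus test compound in fresh medium for 24 h. MTT formazan read as dOD 550–670 nm. % neuroprotection = (CD_vehicle − CD_compound)/CD_vehicle; efficacy classed full/partial/weak as 67–100, 34–66, ≤33%. Mean of ≥3 independent experiments.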

Row | Molecule | Ratio EC50 [1] | EC50 ([2]; Mus musculus, HT-22, 24 h) | Efficacy [3] | EC50 ([2]; ht-22)
1 | O=c1c(O)ccccc1CN1CCOCC1 | <0.5 | > 10000 nM | – | –
2 | COc1cc(C(C)C)ccc(Cn2cc(Cc3ccccc3)nn2)c1=O | <0.5 | > 10000 nM | 30% | –
3 | CC(C)c1ccc(CN2CCOCC2)c(=O)c(O)c1 | 1.9 | 2560 nM | 87% | –
4 | COc1cc(C(C)C)ccc(COc2ccccn2)c1=O | <0.5 | > 10000 nM | – | –
5 | CCOC(=O)N1CCN(Cc2ccc(C(C)C)cc(O)c2=O)CC1 | 3.4 | 1400 nM | 88% | –
6 | CC(C)c1ccc(CN2CCN(c3ccc([N+](=O)[O-])cc3)CC2)c(=O)c(O)c1 | 2.8 | 1700 nM | 91% | –
7 | CC(C)c1ccc(CN2CCN(Cc3ccc([N+](=O)[O-])cc3)CC2)c(=O)c(O)c1 | 5 | 960 nM | 100% | –
8 | Cc1c(C)c2c(c(C)c1O)CCC(C)(C(=O)N1CCN(Cc3ccc(C(C)C)cc(O)c3=O)CC1)O2 (configuration not stated) | 60 | 80 nM | 62% | –
9 | Cc1c(C)c2c(c(C)c1O)CCC(C)(C(=O)NCCN1CCN(Cc3ccc(C(C)C)cc(O)c3=O)CC1)O2 (configuration not stated) | 53 | 90 nM | 89% | –
10 | CC(C)c1ccc(CN2CCN(Cc3ccc(C(C)C)cc(O)c3=O)CC2)c(=O)c(O)c1 | – | 920 nM | – | –
11 | CC(C)c1cccc(=O)c(O)c1 [HINOKITIOL] | 1 | 4800 nM | 62% | –
12 | O=c1cccccc1O [TROPOLONE] | <0.5 | > 10000 nM | – | –
13 | VITAMIN E | – | – | – | 200 nM
